What was measured:
[1] = Cardiotonic activity in guinea pig left atrial muscles assessed as minimum positive inotropic effective concentration causing myocardial contraction; type: functional, Cavia porcellus, Muscle tissue
In short: (§1)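 Guinea pig left atrial or right ventricular strips were perfused with Tyrode's solution, held at 1 g tension and paced at 2 Hz (2 ms, twice threshold). After about 60 min stabilisation, drug was added cumulatively. PIECmin was recorded as the lowest concentration that increased myocardial contraction.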

[2] = Safety index, ratio of arrhythmogenic concentration to minimum positive inotropic effective concentration causing myocardial contraction in guinea pig right ventricular muscles; type: toxicity, tissue-based, Cavia porcellus, Muscle tissue; details: isolated right ventricular muscles
In short: (§2)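 Paced guinea pig left atrial or right ventricular strips (1 g tension, 2 Hz) received cumulative drug addition. The lowest concentration raising contraction (PIECmin) and the concentration inducing arrhythmia were both recorded. Safety index was calculated as the ratio of the arrhythmogenic concentration to PIECmin.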

[3] = Cardiotonic activity in guinea pig left atrial muscles assessed as maximum positive inotropic effective concentration causing myocardial contraction relative to basal level; type: functional, Cavia porcellus, Muscle tissue
In short: (§3)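 Isolated left atrial or right ventricular strips from adult guinea pigs (300–500 g; pentobarbital 25 mg/kg i.p.; heart retrogradely perfused with Tyrode's, pH not stated). Tissue held at 1 g tension, paced at 2 Hz (2 ms pulses, twice threshold), stabilised about 60 min, then given cumulative drug additions. Maximal inotropic effect taken at the concentration just before arrhythmia onset.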

[4] = Cardiotonic activity in guinea pig right ventricular muscles assessed as maximum positive inotropic effective concentration causing myocardial contraction relative to basal level; type: functional, Cavia porcellus, Muscle tissue; in short: as §3
[5] = Cardiotonic activity in guinea pig right ventricular muscles assessed as minimum positive inotropic effective concentration causing myocardial contraction; type: functional, Cavia porcellus, Muscle tissue; in short: as §1
[6] = Safety index, ratio of arrhythmogenic concentration to minimum positive inotropic effective concentration causing myocardial contraction in guinea pig left atrial muscles; type: toxicity, tissue-based, Cavia porcellus, Muscle tissue; details: isolated left atrial muscles; in short: as §2
Cavia porcellus = species on record: Cavia porcellus; test: Inhibition of Na(+)/K(+)-ATPase in guinea pig atria by whole cell patch clamp method

Structure (SMILES) | Activity [1] [µM] | selectivity ratio [2] | Activity [3] [%] | Activity [4] [%] | Activity [5] [µM] | selectivity ratio [6] | inhibition (Cavia porcellus)
C[C@@H]1O[C@H](O[C@H]2CC[C@@]3(C=O)[C@H](CC[C@@H]4[C@@H]3CC[C@]3(C)[C@@H](C5=CC(=O)OC5)CC[C@]43O)C2)[C@H](O)[C@H](O)[C@H]1O [MALAYOSIDE] | 0.25 | 24 | 660 | 464 | 0.25 | 20 | Dose-dependent effect
C[C@]12CC[C@H]3[C@@H](CC[C@]4(O)C[C@@H](O)CC[C@]34CO)[C@@]1(O)CC[C@@H]2C1=CC(=O)OC1 [STROPHANTHIDOL] | 1.25 | 65 | 205 | 408 | 0.3 | 6.3 | –
C[C@@H]1O[C@H](O[C@H]2CC[C@@H]3[C@H]4CC[C@]5(C)[C@@H](C6=CC(=O)OC6)CC[C@]5(O)[C@@H]4CC[C@]3(O)C2)[C@H](O)[C@H](O)[C@H]1O [ANTIAROSIDE I] | 0.83 | 10.7 | 562 | 1246 | 0.67 | 6.7 | –
